Laboratory results reported in the RNAGym collection of RNA variant scans (doi:10.1126/science.aae0568).
Variants at the floor of the assay were thinned out.

B1: tRNA (parent)
chain: GUUCCGUUGGCGUAAUGGUAACGCGUCUCCCUCCUAAGGAGAAGACUGCGGGUUCGAGUCCCGUACGGAACG

Variants of: B1
Experiment: yeast fitness relative to wild type (ratio to wild type); higher = fitter; tRNA-Arg(CCU), competitive growth, 37 C, YPD
Outline: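 Genotype frequency changes were the basis for Darwinian fitness relative to wild type. The frequencies came from 100-nucleotide paired-end sequencing of gene amplicons from the start population and each end population of pooled yeast strains with tRNA-Arg(CCU) gene variants at the native locus. Competition ran in YPD at 37°C for 24 hours in six replicates, genotypes needed ≥ 100 starting reads, and estimates < 0.5 were set to 0.5.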

Row | Variant | yeast fitness
1 | GUUCGGUUGGCGUAAUGGUAACGCGACUCCCUCCUAAGGAGAAGACUGCGGGUUCGAGUCCCGUACGGAACG [C5G U26A] | 0.815
2 | GUUCGGUUGGCGUAAAGGUAACGCGUCUCCCUCCUAAGGAGAAGACUACGGGUCCGAGUCCCGUACGGAACG [C5G U16A G48A U54C] | 0.701
3 | GUUCGGUUGGCGUAAAGGUAACGCGUCUCCCUCCUAAGGAGAAGACUGCGGGUUCGAGUCUCGUACGGAACG [C5G U16A C61U] | 0.589
4 | GUUCGGUUGGCGUAAUGGUAACGCGACUCCCUCCUCAGGAGAAGACUGCGGGUUCGAGUCCCGUACGGAACG [C5G U26A A36C] | ≤ 0.5
5 | GUUCGGUUGGCGUAAUGGAUACGCGUCUCCCUCCUAAGGAGAAGACUGCGCGUUCGAGUCCCGUACGGAACG [C5G U19A A20U G51C] | ≤ 0.5
6 | GUUCGGUUGGCGCAAUGGUAACGCGUCUCCCUCCUAAGGAGAAGACUGCGGGUUCGAGUCCCGUACGGAACG [C5G U13C] | 0.875
7 | GUUCGGUUGGCGGAAUGGUAACGGGUCUCCCUCCUAAGGAGAAGACUGCGGGUUCGAGUCCCGUACGGAACG [C5G U13G C24G] | ≤ 0.5
8 | GUUCGGUUGGCGCAAUGGUAACGCGUCUCCCUCCUAAGGAGACGACUGCGGGUUCGAGUCCCGUACGGAACG [C5G U13C A43C] | ≤ 0.5
9 | GUUCGGUUGGCGCAAUGGUAAGGCGUCUGCCUCCUAAGGAGAAGCCUGCGGGUUCGAGUCCCGUACGGAACG [C5G U13C C22G C29G A45C] | ≤ 0.5
10 | GUUCGGUUGGCGUAAUGGGAACGCGUCUCCUACCUAAGGAGAAGUCUGCGGGUUCGAGUCCCGUACGGAUCG [C5G U19G C31U U32A A45U A70U] | ≤ 0.5
11 | GUUCGGUUGGCGUAAUGGGAACGCGUCUCCCUCCUUAGGAGAAGACUGCGGGUUCCAGUCCCGUCCGGAACG [C5G U19G A36U G56C A65C] | ≤ 0.5
12 | GUUCGGUUGGCGCAAUGGUACCGCGUCUCCCUCCUAAGGAGAAGACUGCGGGUUCGAGUCCCGUACGAAACG [C5G U13C A21C G68A] | ≤ 0.5
13 | GUUCGGUUGGCGUAAAGGUACCGCGUCUCCCUCCUACGGAGAAGACUGCGGGUUCGAGUCCCGUACGAAACG [C5G U16A A21C A37C G68A] | ≤ 0.5
14 | GUUCGGUUGGCGAAAUGGUAACGCGUCUCCGUCCUAAGGAGAAGACUGCAGGUUCGAGUCCCGUACAGAACG [C5G U13A C31G G50A G67A] | ≤ 0.5
15 | GUUCGGUUGGCGCAAUGGUAACGCGUCUCCCUCAUAAGGAGAAGACUGCGGGUUCGUGUCCCGUACGGAACG [C5G U13C C34A A57U] | ≤ 0.5
16 | GUUCGGUUGGCGCAAUGGUAACGCGUCUCCCUCCUAAGGAGAAGAUUGCGGGUUCGAGUCCCGUACGGAACG [C5G U13C C46U] | 0.547
17 | GUUCGGUUGGCGUAAAGGUAACGCGUCUCCCUCCUAAGGAGAAAAUUGCGGGUUCGAGUCCCGUACGGCACG [C5G U16A G44A C46U A69C] | ≤ 0.5
18 | GUUCGGUUGGCGUAAUGGCAACGCGACUCCCUCCUAAGGAGAAGACUGCGGGUUUGAGUCCCGUACGGAACG [C5G U19C U26A C55U] | ≤ 0.5
19 | GUUCGGUUGGCGUAAUGGUAACGCGACUCCCUCCUAAGGUGAAGACUGCGGGUUCGAGUCCCCUACGGAACG [C5G U26A A40U G63C] | ≤ 0.5

Row | Variant | yeast fitness
20 | GUUCGGUUGGCGCAAUGGUCACGCGUCUCCCGCCUAAGGAGAAGAUUGCGGGUUCGACUCCCGUACGGAACG [C5G U13C A20C U32G C46U G58C] | ≤ 0.5
21 | GUUCGGUUGGCGUAAUGGUAACGCGCCUCCCUCCUCAGGAGAAGACUGCGGGUUCGAGUCCCGUACGGAACG [C5G U26C A36C] | 0.547
22 | GUUCGGUUGGCGAAAUGGAAACGCGUCUCUCUCCUAAGGAGAAGACUGCGGGUUCGAGUCCCGUACGGAACG [C5G U13A U19A C30U] | 0.573
23 | GUUCGGUUGGCGGAAUGGUAACGCGUCUCCCUCCUUAGGAGAAGACUGCGGGUUCGAGUCCCGGACGGAACG [C5G U13G A36U U64G] | ≤ 0.5
24 | GUUCGGUUGGCGUAAAGGUAACGCGUCUCCCUCCUAAGGAGAGGACUGCGGGUUCGAGUCCCGUACGGAACG [C5G U16A A43G] | 0.573
25 | GUUCGGUUGGCGUAACGGUAACGCGUCUCCCUCCUAAGGAGAAGACUGCGGGUUCGAGUCCCGUACGGAACG [C5G U16C] | 0.722
26 | GUUCGGUUGGCGUAAAGGGCACGCGUUUUUCUCCUAAGGAGAAGACUGCGGGUUCGAGUCCCGUACGGAUCG [C5G U16A U19G A20C C27U C29U C30U A70U] | ≤ 0.5
27 | GUUCGGUUGGCGUAAUGGAAACGGGUCUCCCUCAUAAGGAGAAGACUGCGGGUUUGAGUCCCGUACGGAACG [C5G U19A C24G C34A C55U] | 0.601
28 | GUUCGGUUGGCGUAAUGGCAACGCAUCUCCCUCCUAAGGAGAAGACUGCGGGUUCGAGUCCCGUACGGAACG [C5G U19C G25A] | 0.716
29 | GUUCGGUUGGCGUAAUGGGAAUGCGUCUCCCCCCUAAGGAGAAGACUGCGGGUUCGAGUCCCGUCCGGAACG [C5G U19G C22U U32C A65C] | ≤ 0.5
30 | GUUCGGUUGGCGGAAUGGUUACGCGUCUCCCUCCUAGGGAGAAGACUGCGGGUUCGAGUCCCGUACGGUACG [C5G U13G A20U A37G A69U] | ≤ 0.5
31 | GUUCGGUUGGCGCAAUGGUAACGCGUCUCCAUCCUAAGGAGAGGACUGCCGGUUCGAGUCCCGUACGGAACG [C5G U13C C31A A43G G50C] | ≤ 0.5
32 | GUUCGGUUGGCGUAACGGUAACGCGUCUCCCUUCUAAGGAGAAGACUGCGGGUUCGAGUCCCGUAAGGAACG [C5G U16C C33U C66A] | ≤ 0.5
33 | GUUCGGUUGGCGUAACGGUAACGCGUCUCCCUCCUAAGGAGAAGACUGCGGGUUCGAGUCCCGUACAGAACG [C5G U16C G67A] | ≤ 0.5
34 | GUUCGGUUGGCGUAAUGGCAACGCGUCUCCCUCCUAAGGAGAAGACUGCGGGUCCGAGUCCCGUACGGUACG [C5G U19C U54C A69U] | ≤ 0.5
35 | GUUCGGUUGGCGUAAUGGCAACGCGUCUCCCUCCUAAGGAGAAGACUGCGGGUCCGAGUCCCGUACGGCACG [C5G U19C U54C A69C] | ≤ 0.5
36 | GUUCGGUUGGCGGAAUGGUAACGCGUCUUCCUCCUAAGGAGAAGACUGCCGGUUCGAGACCCGUACGGAACG [C5G U13G C29U G50C U59A] | ≤ 0.5
37 | GUUCGGUUGGCGCAAUGGUACCGCGUCUCCCUCCUAAGGAGAAGACUGCGGGUUCGAGUCCCCUACGGCACG [C5G U13C A21C G63C A69C] | ≤ 0.5
38 | GUUCGGUUGGCGCAAUGGUAACGCGUCUUCCUCCUAAGGAGAAGACUGCGGGUUCGAGUCCUGUACGGAACG [C5G U13C C29U C62U] | ≤ 0.5
